Test results published in ChEMBL document CHEMBL4368859, “Discovery of boron-containing compounds as Aβ aggregation inhibitors and antioxidants for the treatment of Alzheimer's disease” (Medchemcomm, 2018).
Active and inactive are the calls of the source. The rule behind the calls is not given here.

Tests used:
[1] = Antioxidant activity assessed as trolox equivalents of AAPH radical scavenging activity at 20 uL preincubated for 10 mins followed by AAPH addition measured every min for 120 mins by ORAC-FL assay; type: functional
How it was run: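 Test compound diluted to 10 µM in 75 mM phosphate buffer (pH 7.4). It was pre-incubated with fluorescein (70 nM final) at 37 °C, then AAPH (40 mM solution) was added. Fluorescence (ex 485/em 520 nm) was read each minute for 120 min. […] Triplicates, at least three independent runs, mean ± SD.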

[2] = target: T1, Amyloid-beta precursor protein (Homo sapiens, UniProt P05067); assay: Inhibition of self-induced aggregation of amyloid beta (1 to 42) (unknown origin) at 20 uM after 48 hrs by thioflavin T-based fluorescence method relative to control
T1 sequence (P05067 whole entry): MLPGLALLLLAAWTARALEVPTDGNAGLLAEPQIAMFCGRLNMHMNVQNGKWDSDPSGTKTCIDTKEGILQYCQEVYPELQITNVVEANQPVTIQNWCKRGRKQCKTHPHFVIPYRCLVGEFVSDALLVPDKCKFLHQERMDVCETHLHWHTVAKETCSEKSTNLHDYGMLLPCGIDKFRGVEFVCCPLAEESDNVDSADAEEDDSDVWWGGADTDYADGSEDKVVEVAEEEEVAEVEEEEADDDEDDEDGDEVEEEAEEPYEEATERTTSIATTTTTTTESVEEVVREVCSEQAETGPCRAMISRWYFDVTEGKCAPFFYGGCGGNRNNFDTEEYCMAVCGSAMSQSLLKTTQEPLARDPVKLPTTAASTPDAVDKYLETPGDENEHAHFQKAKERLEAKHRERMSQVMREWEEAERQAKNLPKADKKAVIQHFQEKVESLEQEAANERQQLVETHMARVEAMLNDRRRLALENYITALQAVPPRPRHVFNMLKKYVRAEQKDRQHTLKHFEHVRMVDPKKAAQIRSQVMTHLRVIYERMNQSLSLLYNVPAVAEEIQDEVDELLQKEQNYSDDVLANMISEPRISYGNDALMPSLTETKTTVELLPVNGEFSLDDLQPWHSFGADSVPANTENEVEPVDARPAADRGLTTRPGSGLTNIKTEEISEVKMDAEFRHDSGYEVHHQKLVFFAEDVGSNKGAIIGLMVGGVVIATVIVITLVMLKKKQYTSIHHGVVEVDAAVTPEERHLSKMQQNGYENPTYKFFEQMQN
How it was run: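 Aβ1-42 stock was in 1% ammonium hydroxide, diluted in 50 mM phosphate buffer (pH 7.4). Peptide (25 µM final) was incubated ± compound at 37 °C for 48 h, with peptide-free blanks. Samples were diluted in 50 mM glycine-NaOH (pH 8.0) with 5 µM ThT and read after 5 min (ex 450/em 485 nm). Inhibition = (1−IFi/IFc)×100 after background subtraction. At least three independent measurements, mean ± SD.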

[3] = target: T1, Amyloid-beta precursor protein; assay: Inhibition of self-induced aggregation of amyloid beta (1 to 42) (unknown origin) after 48 hrs by thioflavin T-based fluorescence method
[4] = Metal chelating activity assessed as Fe3+-compound complex formation at 20 uM after 30 mins by UV-Vis spectrophotometric method
[5] = Metal chelating activity assessed as Zn2+-compound complex formation at 20 uM after 30 mins by UV-Vis spectrophotometric method
How it was run: (§1)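 UV-Vis absorption spectra were recorded for compound (20 µM final) alone or with CuSO4, FeSO4 or ZnCl2 (40 µM final) after 30 min. Medium was 20% (v/v) ethanol/buffer (20 mM HEPES, 150 mM NaCl, pH 7.4), at room temperature.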

[6] = Metal chelating activity assessed as Cu2+-compound complex formation by measuring shift in maximum absorption wavelength at 20 uM after 30 mins by UV-Vis spectrophotometric method; how it was run: as §1
[7] = target: T1, Amyloid-beta precursor protein; assay: Potency index, ratio of curcumin IC50 to test compound IC50 for self-induced aggregation of amyloid beta (1 to 42) (unknown origin)
[8] = Metal chelating activity assessed as Fe2+-compound complex formation by measuring shift in maximum absorption wavelength at 20 uM after 30 mins by UV-Vis spectrophotometric method; how it was run: as §1

| Compound | Activity (umolequiv/umol) [1] | inhibition [2] [%] | IC50 [3] [µM] | also measured |
| --- | --- | --- | --- | --- |
| COc1ccc(/C=C/c2cc(OC)cc(OC)c2)cc1 | 0.21 |  |  |  |
| CN(C)c1ccc2c3c(ccc2c1)OB(O)C(c1ccc(O)c(O)c1)=C3 | 4.88 | 49.5 |  |  |
| OB1Oc2ccc3cc(O)ccc3c2C=C1c1cc(O)cc(O)c1 | 5.87 | 70.3 | 8.9 |  |
| Oc1ccc(/C=C/c2cc(O)cc(O)c2)cc1 | 5.33 |  |  |  |
| OB1Oc2cc(O)ccc2C=C1c1cc(O)cc(O)c1 | 4.84 | 50.2 | 21.7 |  |
| OB1Oc2ccc(O)cc2C=C1c1ccc(O)c(O)c1 | 4.09 | 58.8 | 17.5 |  |
| CN(C)c1ccc2c3c(ccc2c1)OB(O)C(c1ccc(O)cc1)=C3 | 2.41 | 0 |  |  |
| OB1Oc2ccc3ccc(O)cc3c2C=C1c1ccc(O)cc1 | 4.45 | 20.5 |  |  |
| OB1Oc2ccc3ccc(O)cc3c2C=C1c1ccc(O)c(O)c1 | 4.55 | 82.8 | 3.4 | Activity [4]: inactive; Activity [5]: inactive; Activity [6]: 355 nm; Ratio IC50 [7]: 4; Activity [8]: 350 nm |
| OB1Oc2ccc3ccccc3c2C=C1c1cc(O)cc(O)c1 | 3 | 67.3 | 12.6 |  |
| OB1Oc2ccc3ccc(O)cc3c2C=C1c1cc(O)cc(O)c1 | 5.34 | 78.7 | 4.9 |  |
| CN(C)c1ccc2c3c(ccc2c1)OB(O)C(c1cc(O)cc(O)c1)=C3 | 5.27 | 32.4 |  |  |
| OB1Oc2ccc3cc(O)ccc3c2C=C1c1ccc(O)cc1 | 3.94 | 12.3 |  |  |
| OB1Oc2ccc3ccccc3c2C=C1c1ccc(O)c(O)c1 | 2.7 | 43.7 |  |  |
| COc1cc(/C=C/C(=O)O)ccc1O | 3.24 |  |  |  |
| OB1Oc2ccc3cc(O)ccc3c2C=C1c1ccc(O)c(O)c1 | 4.05 | 80.5 | 4.6 |  |
| OB1Oc2ccc3ccccc3c2C=C1c1ccc(O)cc1 | 2.06 | 0 |  |  |
